RGS4 inh: inhibitors of human RGS4. P49798. HEK293 M3R/RGS4 inducible, Fluo-4 calcium flux; stronger effect = higher value; triggered by carbachol at its EC20. B-score at 10 µM. actives 0.45% (n = 310,000). AID 463165;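 active = B-score, a plate-corrected calcium signal, over three deviations above library mean, with baseline fluorescence within five deviations of library mean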;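 note: RGS4 expression induced by doxycycline in cells with stable M3 receptor; B-score is computed from the integrated fluorescence ratio over baseline after carbachol; higher B-score means a larger calcium signal and so more RGS4 inhibition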
Target sequence (P49798 whole entry, looked up): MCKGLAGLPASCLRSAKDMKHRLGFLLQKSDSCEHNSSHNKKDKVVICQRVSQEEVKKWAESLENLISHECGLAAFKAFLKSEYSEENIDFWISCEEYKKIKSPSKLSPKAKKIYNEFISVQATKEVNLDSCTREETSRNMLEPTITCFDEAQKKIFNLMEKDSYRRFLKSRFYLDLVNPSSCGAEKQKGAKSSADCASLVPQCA
MrgX1 antagonist: human MrgX1 receptor antagonism, primary screen; MRGX1-HEK293 calcium flux, Fluo-4, BAM8-22 antagonism; stronger effect = lower value; B-score at 10 µM; actives 1.3% (n = 310,000); AID 588676;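 active = calcium-response B-score plate-corrected more than 3 library SD below zero, starting fluorescence within 5 deviations, no agonist response on first addition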;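 note: peak minus trough fluorescence over baseline after final BAM8-22 challenge near maximal dose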
Target sequence (Q96LB2 whole entry, looked up): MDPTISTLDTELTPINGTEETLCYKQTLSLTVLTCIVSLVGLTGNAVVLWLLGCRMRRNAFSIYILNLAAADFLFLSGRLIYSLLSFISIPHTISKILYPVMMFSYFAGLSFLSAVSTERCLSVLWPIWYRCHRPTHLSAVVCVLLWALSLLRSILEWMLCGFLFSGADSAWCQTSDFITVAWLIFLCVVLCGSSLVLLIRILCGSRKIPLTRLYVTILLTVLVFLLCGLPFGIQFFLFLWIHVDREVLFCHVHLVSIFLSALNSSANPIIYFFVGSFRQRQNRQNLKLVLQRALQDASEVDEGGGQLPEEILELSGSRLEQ
MrgX1 PAM: human MrgX1 positive allosteric modulation, primary screen; AID 588675; MrgX1-HEK293, Fluo-4 calcium flux, FDSS; stronger effect = higher value; actives 0.63% (n = 310,000); Q96LB2; B-score at 10 µM;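 active = plate-corrected calcium response at least 3 library SD above typical, normal starting fluorescence, not activating the receptor alone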;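 note: compound read alongside a low EC10 to EC30 dose of BAM8-22 agonist; peak minus trough fluorescence over baseline measured at the second addition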
RGS4 pot: RGS4 potentiation or activation; HEK293 M3R/inducible RGS4, carbachol calcium flux Fluo4; stronger effect = lower value; B-score at 10 µM; actives 0.92% (n = 310,000); AID 463111;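 active = B-score of the integrated calcium signal more than 4 SD below the library mean, with starting fluorescence not abnormally high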;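 note: negative B-score means reduced calcium response which marks RGS4 activation or potentiation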
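Material: M3R-expressing HEK293 line, RGS4 induced by doxycycline | Schedule: Overnight RGS4 induction, 30 min dye load 37 °C, 20 min compound RT | Measured by: Fluo4 fluorescence kinetic imaging of calcium | Read-out: Integrated calcium ratio converted to B score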
MrgX1 ag: agonists of human MrgX1 receptor; Q96LB2; MrgX1-HEK293 cells, Fluo-4 calcium fluorescence, agonist mode; stronger effect = higher value; B-score at 10 µM; actives 0.44% (n = 310,000); AID 588627;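 active = calcium response B-score plate-corrected fluorescence ratio at least 3 library SD, with starting fluorescence B-score inside 5 SD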
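Test system: Stable human MrgX1 HEK293 cell line | Schedule: Overnight plating before 1 h dye loading | Read-out basis: Baseline-normalised fluorescence change ratio, B-scored | Detection: Kinetic calcium dye fluorescence, Fluo-4 NW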
* hit, by the source's call; i = inactive; . = no result shown. Only some compounds are listed: those with a hit (about 3.5% of all), similar ones and a draw of the others.

SMILES	RGS4 inh	MrgX1 antagonist	MrgX1 PAM	RGS4 pot	MrgX1 ag
C/C(=C/CCC(C)C1CCC2(C)C3CCC4C(C)(C)C(=O)CCC4(C)C3=CCC12C)C(=O)O (configuration not stated)	i	.	.	-7.8*	.
CCN(CC)c1ccc(C=C2C(=O)OC(c3ccccc3)OC2=O)cc1 (configuration not stated)	i	i	i	i	27*
CCn1c(=O)c(C(=O)NNC(=O)c2ccccc2F)c(O)c2ccccc21	i	i	i	-8.7*	114*
O=C(CCC(=O)OCC(=O)c1cccc([N+](=O)[O-])c1)Nc1cccc(Cl)c1Cl	i	i	i	i	i
Cn1c(=O)c(C(=O)NNC(=O)c2ccccc2Cl)c(O)c2ccccc21	i	i	i	i	29*
CCN(CC)CCOC(=O)C1(c2ccccc2)CCOCC1	i	i	i	-7*	i
CC(=O)NN1C(=O)/C(=C\c2ccccc2)SC1=S	i	i	9.5*	i	i
CC(C)Oc1ccc(OCCCN2CCCCCC2)cc1	i	i	i	-7.2*	i
Cc1ccc(S(=O)(=O)NC2CCCCC2)c(C)c1NS(C)(=O)=O	i	i	i	i	i
COC(=O)c1cnn(-c2ccc(F)cc2F)c1/C=N/NC(N)=S	i	i	i	i	i
CC1=C(C)/C(=N\OS(=O)(=O)c2ccc(C)cc2)C=CC1=O	.	-5.2*	i	.	i
O=C(Nc1cccc([N+](=O)[O-])c1)C1COc2ccccc2O1 (configuration not stated)	i	i	i	i	i
CCCCC(=O)Nc1cccc(NC(=S)NC(C)=O)c1	i	i	i	i	i
COC(C/C=C/[C@H](O)[C@H](C)OCc1ccccc1)OC	i	i	i	i	i
COc1ccc(CC(=O)Nc2cccc(/C(C)=N/NC(=O)C3(C)CC3(Br)Br)c2)cc1 (configuration not stated)	i	i	i	-9.3*	i
CCOC(=O)C(C(=O)OCC)c1cc(Br)c2noc3c2c1C(=O)c1ccccc1-3	i	i	i	i	i
CC(=O)N1c2ccccc2C2(C)C(C1(C)C)C2(Cl)Cl (configuration not stated)	i	i	i	i	i
CCOC(=O)c1sc(=S)n(-c2ccccc2)c1N	i	i	i	i	i
COc1ccc(-c2n[nH]c(=S)n2-c2ccc(C)cc2)cc1OC	i	i	i	i	i
S=C(NCCC(c1ccccc1)c1ccccc1)Nc1ccc(Cl)cc1	i	i	i	-7.9*	i
COC1=C(Nc2ccc(O)cc2)C(=O)c2ccccc2C1=O	i	i	i	i	i
C=CCc1c(C)nc(SC)nc1Nc1ccc(C(=O)O)cc1	i	i	i	i	i
CCN1C(=O)[C@@H]2[C@@H](c3ccc(SC4CCCCC4)c(OC)c3)N3CCC[C@@]3(C(=O)OC)[C@@H]2C1=O	.	i	i	.	i
CCS(=O)(=O)c1ccc2oc(SCC(=O)NCc3ccccc3)nc2c1	i	i	i	-7.2*	i
O=C(c1ccc2c(c1)OCO2)C1CCCN(C(=O)c2cnn(Cc3ccccc3)c2)C1 (configuration not stated)	i	i	i	i	i
SMILES	RGS4 inh	MrgX1 antagonist	MrgX1 PAM	RGS4 pot	MrgX1 ag
CCOC(=O)C(NC(=O)c1ccc(Cl)cc1Cl)(Nc1ccc(C)cc1)C(F)(F)F (configuration not stated)	i	i	i	i	i
CC1=CC(=C(C#N)c2nc3ccccc3s2)C=C(C)N1Cc1ccco1	i	i	i	-7.6*	i
COC(=O)c1cn(C(=O)OC)c2ccccc12	i	i	i	i	i
CCOC(=O)C1CCCN(C(=O)/C(=C/c2ccco2)NC(=O)c2ccccc2)C1 (configuration not stated)	i	i	i	-7*	i
S=C(NCc1ccc(Cl)cc1)NCc1ccco1	i	i	i	i	i
CCN(CC)S(=O)(=O)c1cccc(C(=O)/C=C2/N(C)c3ccccc3C2(C)C)c1	i	i	i	-7*	i
CCCSc1nnc(NC(=O)Nc2ccccc2OC)s1	i	i	i	i	i
C=C1C(=O)O[C@H]2[C@H]1[C@@H](O)CC(=C)[C@@H]1CC(=O)[C@@H](C)[C@H]21	6.7*	i	i	i	i
CN(C)S(=O)(=O)c1cccc(-c2nn(-c3ccccc3)cc2/C=C2\SC(=S)NC2=O)c1	.	i	17*	.	i
N#Cc1c(NCCN)nc(-c2ccco2)c2c1CCCC2	i	i	i	i	i
O=C1c2ccccc2-c2cccc(NS(=O)(=O)c3ccc(C(F)(F)F)cc3)c21	i	i	i	-7*	i
COc1ccc(S(=O)(=O)n2[nH]c(=O)c(CCO)c2C)c([N+](=O)[O-])c1	i	i	7.9*	i	i
CC(Sc1nnc2c(n1)[nH]c1ccccc12)C(=O)N(C)C1CCCCC1 (configuration not stated)	i	-7.2*	i	i	i
Brc1ccc(-c2nnc3n2-c2ccccc2CC3)cc1	i	i	i	i	i
COC(=O)[C@@]1(Cc2ccccc2)[C@H]2c3cc(C(=O)N4CCCC4)n(CCSCCO)c3C[C@H]2CN1C(=O)c1ccccc1	i	-5.2*	i	i	i
Nc1c(-c2ccc(Cl)cc2)cnn1-c1cc(C(F)(F)F)cc(C(F)(F)F)c1	i	i	14*	i	i
Cc1c(Cl)ccc2c(C(N)=O)cc(-c3ccccn3)nc12	i	i	i	i	i
O=C(O)C/C(=C\c1ccc2c(c1)OCO2)c1nc2ccccc2s1	i	i	i	i	i

Screening results deposited in PubChem BioAssay by Johns Hopkins Ion Channel Center.
